ChEMBL document CHEMBL5316292 (J Med Chem, 2023)
The source made the active and inactive calls. The calls are words filed in the database; no cut-off is given here.

Columns and labels:
[1] = molecular target: T1, Bromodomain-containing protein 3 (Homo sapiens, UniProt Q15059); experiment: Induction of BRD3 degradation in human MDA-MB-231 cells at 10 uM by immunoblotting analysis; type: cell-based; conditions: time 8.0 hrs
Target sequence in this assay (Q15059 2-726 limits assumed): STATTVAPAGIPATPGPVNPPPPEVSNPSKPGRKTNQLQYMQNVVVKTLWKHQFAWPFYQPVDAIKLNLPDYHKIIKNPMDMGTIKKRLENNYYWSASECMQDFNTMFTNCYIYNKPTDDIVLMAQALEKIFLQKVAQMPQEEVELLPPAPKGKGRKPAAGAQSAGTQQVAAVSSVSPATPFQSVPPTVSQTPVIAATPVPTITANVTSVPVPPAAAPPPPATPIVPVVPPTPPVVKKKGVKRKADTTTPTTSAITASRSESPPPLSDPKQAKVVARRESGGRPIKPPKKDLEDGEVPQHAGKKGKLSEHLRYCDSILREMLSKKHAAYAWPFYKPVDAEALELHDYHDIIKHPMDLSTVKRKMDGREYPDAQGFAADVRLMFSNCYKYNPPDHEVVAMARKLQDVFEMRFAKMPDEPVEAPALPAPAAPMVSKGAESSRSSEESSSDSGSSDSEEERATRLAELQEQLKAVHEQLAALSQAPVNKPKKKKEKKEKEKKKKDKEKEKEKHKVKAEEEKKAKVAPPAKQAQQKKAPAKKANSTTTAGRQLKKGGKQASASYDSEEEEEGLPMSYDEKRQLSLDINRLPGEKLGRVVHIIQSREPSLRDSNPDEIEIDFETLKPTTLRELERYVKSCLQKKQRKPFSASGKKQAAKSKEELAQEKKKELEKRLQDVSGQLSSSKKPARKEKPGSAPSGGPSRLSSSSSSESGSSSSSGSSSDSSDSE

[2] = molecular target: T1, Bromodomain-containing protein 3; experiment: Induction of BRD3 degradation in human PC-3 cells incubated for 16 hrs by immunoblotting analysis; type: cell-based
Procedure, shortened: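 MDA-MB-231 or PC-3 cells at 50% confluence in DMEM/10% FBS/pen-strep, treated 16 h with doses falling tenfold from 10 µM to 1 nM. RIPA lysates immunoblotted for BRD2, BRD3 and BRD4 with GAPDH as control. DC50 derived from band densitometry. SEM, n = 2.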

SMILES: CC(=O)OC[C@]12CC[C@H]3[C@@H](C[C@H]4O[C@]45CC=CC(=O)[C@]35C)[C@]1(O)CC[C@@]2(O)[C@@](C)(O)[C@H]1CC(C)=C(C)C(=O)O1
- Activity [1]: Active
- Activity [2]: Dose-Dependent Effect
- DC50 [2]: 7.29 µM
